Experiments:
Type in all cases: functional
Details in all cases: read-out: DIZ
[1] = tested on: Escherichia coli; assay: Antimicrobial activity against Escherichia coli at 1 mg/ml by well plate method
In short: (§1)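 Agar well-plate diffusion against E. coli, B. subtilis and P. aeruginosa. Test compounds dissolved in DMSO at 1 and 0.5 mg/mL and placed in wells. Streptomycin was the reference drug. Read-out is the zone of inhibition.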

[2] = tested on: Pseudomonas aeruginosa; assay: Antimicrobial activity against Pseudomonas aeruginosa at 1 mg/ml by well plate method; in short: as §1
[3] = tested on: Bacillus subtilis; assay: Antimicrobial activity against Bacillus subtilis at 1 mg/ml by well plate method; in short: as §1
[4] = tested on: Bacillus subtilis; assay: Antimicrobial activity against Bacillus subtilis at 0.5 mg/ml by well plate method; in short: as §1
[5] = tested on: Pseudomonas aeruginosa; assay: Antimicrobial activity against Pseudomonas aeruginosa at 0.5 mg/ml by well plate method; in short: as §1
[6] = tested on: Escherichia coli; assay: Antimicrobial activity against Escherichia coli at 0.5 mg/ml by well plate method; in short: as §1
[7] = tested on: Candida albicans; assay: Antimicrobial activity against Candida albicans at 1 mg/ml by well plate method
In short: (§2)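 Fungal well-plate diffusion against Candida albicans, Aspergillus flavus and Chrysosporium keratinophilum. Compounds in DMSO at 1 and 0.5 mg/mL, with fluconazole as the reference drug. Activity scored as the zone of inhibition.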

[8] = tested on: Chrysosporium keratinophilum; assay: Antimicrobial activity against Chrysosporium keratinophilum at 0.5 mg/ml by well plate method; in short: as §2
[9] = tested on: Chrysosporium keratinophilum; assay: Antimicrobial activity against Chrysosporium keratinophilum at 1 mg/ml by well plate method; in short: as §2
[10] = tested on: Candida albicans; assay: Antimicrobial activity against Candida albicans at 0.5 mg/ml by well plate method; in short: as §2
[11] = tested on: Aspergillus flavus; assay: Antimicrobial activity against Aspergillus flavus at 0.5 mg/ml by well plate method; in short: as §2
[12] = tested on: Aspergillus flavus; assay: Antimicrobial activity against Aspergillus flavus at 1 mg/ml by well plate method; in short: as §2

Compound	zone of inhibition at 1000 µg/mL [1]	zone of inhibition at 1000 µg/mL [2]	zone of inhibition at 1000 µg/mL [3]	zone of inhibition at 500 µg/mL [4]	zone of inhibition at 500 µg/mL [5]	zone of inhibition at 500 µg/mL [6]	zone of inhibition at 1000 µg/mL [7]	zone of inhibition at 500 µg/mL [8]	zone of inhibition at 1000 µg/mL [9]	zone of inhibition at 500 µg/mL [10]	zone of inhibition at 500 µg/mL [11]	zone of inhibition at 1000 µg/mL [12]
COc1ccc(-c2cn3nc(-c4ccc(N5CCN(C)CC5)c([N+](=O)[O-])c4)sc3n2)cc1	6 mm	5 mm	5 mm	3 mm	3 mm	4 mm						
COc1ccc(-c2cn3nc(-c4ccc(N(C)C)c([N+](=O)[O-])c4)sc3n2)cc1	4 mm	6 mm	3 mm	2 mm	4 mm	3 mm	5 mm	2 mm	4 mm	3 mm	2 mm	4 mm
COc1ccc(-c2cn3nc(-c4ccc(NCC5CCCO5)c([N+](=O)[O-])c4)sc3n2)cc1 (stereo unspecified)	13 mm	13 mm	10 mm	8 mm	9 mm	10 mm	7 mm	6 mm	8 mm	5 mm	6 mm	9 mm
COc1ccc(-c2cn3nc(-c4ccc(NC5CCCCC5)c([N+](=O)[O-])c4)sc3n2)cc1	11 mm	9 mm	10 mm	7 mm	7 mm	9 mm	9 mm	5 mm	7 mm	7 mm	6 mm	8 mm
COc1ccc(-c2cn3nc(-c4ccc(NCc5ccc(F)cc5F)c([N+](=O)[O-])c4)sc3n2)cc1	3 mm	4 mm	4 mm	2 mm	2 mm	1 mm	5 mm	6 mm	8 mm	3 mm	3 mm	6 mm
COc1ccc(-c2cn3nc(-c4ccc(N5CCCC5)c([N+](=O)[O-])c4)sc3n2)cc1	8 mm	6 mm	9 mm	7 mm	4 mm	5 mm	7 mm	4 mm	6 mm	5 mm	5 mm	7 mm
CCN(CC)c1ccc(-c2nn3cc(-c4ccc(OC)cc4)nc3s2)cc1[N+](=O)[O-]	6 mm	3 mm	5 mm	3 mm	1 mm	4 mm	6 mm	3 mm	5 mm	5 mm	3 mm	5 mm
CCCCNc1ccc(-c2nn3cc(-c4ccc(OC)cc4)nc3s2)cc1[N+](=O)[O-]	5 mm	7 mm	6 mm	4 mm	5 mm	3 mm	3 mm	1 mm	3 mm	2 mm		2 mm
CC(C)(C)C(=O)Nc1nnc(-c2ccc(N3CCOCC3)c([N+](=O)[O-])c2)s1	12 mm	13 mm	11 mm	9 mm	10 mm	10 mm	5 mm	2 mm	4 mm	3 mm	2 mm	5 mm
CN1CCN(c2ccc(-c3nnc(NC(=O)C(C)(C)C)s3)cc2[N+](=O)[O-])CC1	5 mm	3 mm	4 mm	3 mm	2 mm	3 mm	4 mm	2 mm	4 mm	2 mm		3 mm
CC(C)(C)C(=O)Nc1nnc(-c2ccc(N3CCC(c4ccc(C(F)(F)F)cc4)CC3)c([N+](=O)[O-])c2)s1	8 mm	7 mm	7 mm	5 mm	6 mm	5 mm	7 mm	5 mm	7 mm	4 mm	5 mm	8 mm
CC(C)(C)C(=O)Nc1nnc(-c2ccc(NC3CCCC3)c([N+](=O)[O-])c2)s1	6 mm	3 mm	4 mm	3 mm	2 mm	4 mm	5 mm	2 mm	4 mm	2 mm	2 mm	4 mm
CC(C)(C)C(=O)Nc1nnc(-c2ccc(NC3CCCCC3)c([N+](=O)[O-])c2)s1	10 mm	9 mm	8 mm	6 mm	7 mm	8 mm	9 mm	4 mm	6 mm	7 mm	5 mm	7 mm
CC(C)(C)C(=O)Nc1nnc(-c2ccc(NCc3ccc(F)cc3F)c([N+](=O)[O-])c2)s1	5 mm	4 mm	4 mm	2 mm	2 mm	3 mm	5 mm	5 mm	7 mm	3 mm	4 mm	6 mm
CC(C)(C)C(=O)Nc1nnc(-c2ccc(N3CCCC3)c([N+](=O)[O-])c2)s1	5 mm	6 mm	3 mm	1 mm	4 mm	3 mm	6 mm	3 mm	5 mm	5 mm	4 mm	6 mm
CC(C)(C)C(=O)Nc1nnc(-c2ccc(Nc3ccc(F)cc3)c([N+](=O)[O-])c2)s1	7 mm	6 mm	5 mm	3 mm	4 mm	5 mm	4 mm	4 mm	5 mm	2 mm	2 mm	3 mm
OC(Cn1cncn1)(Cn1cncn1)c1ccc(F)cc1F [FLUCONAZOLE]							22 mm	15 mm	17 mm	20 mm	10 mm	13 mm
CN[C@@H]1[C@H](O[C@H]2[C@H](O[C@H]3[C@H](O)[C@@H](O)[C@H](N=C(N)N)[C@@H](O)[C@@H]3N=C(N)N)O[C@@H](C)[C@]2(O)C=O)O[C@@H](CO)[C@H](O)[C@H]1O [STREPTOMYCIN]	19 mm	19 mm	22 mm	19 mm	15 mm	17 mm						
